Screening data: PubChem BioAssay, several laboratories
MPTP block: mitochondrial permeability transition pore inhibitors, primary screen, biochemical, isolated mouse mitochondria, absorbance. Ca2+ swelling absorbance, 30 min. actives 1.4% (n = 360,000). inhibition, % at 10 µM. AID 602449, 2012;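 active = inhibition of 50% or more, scaled per plate between neutral and stimulator controls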;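 note: 0% = DMSO wells given calcium and 100% = 1 mM EGTA wells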
CHOP inhibitor: inhibitors of CHOP promoter induction, primary screen, cell-based, unfolded protein response, luciferase reporter; actives 3.8% (n = 220,000); CHO-K1 CHOP-promoter luciferase, tunicamycin-induced, 15-18 h; AID 2732, 2010; inhibition, % at 10 µM;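 active = compounds that reduced the stress-induced luciferase reporter signal by more than about 70% of percent inhibition, limit read from the data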;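 note: 0% = tunicamycin plus vehicle and 100% = wells without tunicamycin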
TbMetRS inhib: T. brucei MetRS inhibitors, primary screen, biochemical, luminescence; purified T. brucei MetRS, ATP depletion, Kinase-Glo luminescence; AID 624268, 2012; methionyl-tRNA synthetase (Trypanosoma brucei brucei); inhibition, % at 11.9 µM; actives 0.4% (n = 360,000);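 active = inhibition above a per-plate cutoff of the control wells' mean inhibition plus 3 SD, cut at about 5.5% in these data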;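 note: 0% = DMSO wells median and 100% = median of wells with control inhibitor compound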
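Material: T. brucei methionyl-tRNA synthetase, purified; reagent: substrates ATP, L-methionine and bulk Escherichia coli tRNA; dosing: 11.9 µM single point; timing: 15 min plus 2 h at 25 °C; detection: luminescence of leftover ATP; evaluation: % inhibition; control set: DMSO-only wells as low control; replicates: singlicate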
WT yeast gro inh: growth inhibition of WT strain, primary screen, mitochondrial fusion inhibitor project, WT and mutant strains, chemical genetic; mitochondrial fusion phenotypic screen; inhibition, % at 10 µM; actives 2.1% (n = 190,000); AID 1362, 2008; in the data active = inhibition above about 58%; tested in S. cerevisiae
EBV gp42 block: Epstein-Barr virus gp42 inhibitors, primary screen, biochemical, uHTS, fluorescence polarization; actives 0.42% (n = 220,000); Glycoprotein 42 (Epstein-Barr virus (strain AG876)), Q1HVG2; Fluorescence polarization binding assay, mP read-out; inhibition, % (tested at 21.74 µM); in the data active = inhibition above about 50%
Target sequence (Q1HVG2 whole entry, looked up): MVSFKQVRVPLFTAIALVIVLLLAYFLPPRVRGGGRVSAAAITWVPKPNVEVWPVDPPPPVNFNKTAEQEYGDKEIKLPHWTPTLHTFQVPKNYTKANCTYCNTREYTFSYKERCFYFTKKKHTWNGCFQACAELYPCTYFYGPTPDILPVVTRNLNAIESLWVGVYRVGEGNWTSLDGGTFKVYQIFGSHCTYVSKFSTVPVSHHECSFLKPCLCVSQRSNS
GRIN3A LBD mod: binders of NR3A ligand-binding domain, primary screen, biophysical, differential scanning fluorimetry, uHTS; Tm shift relative to glycine control, % at 25 µM; Glutamate receptor ionotropic, NMDA 3A (GRIN3A) ligand-binding domain; actives 2.5% (n = 340,000); AID 1259313, 2017; NR3A LBD differential scanning fluorimetry, Tm shift; 0% = protein alone, 100% = glycine-bound protein;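 active = melting temperature shift of at least 10% of the positive control shift, at one fixed dose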
* marks the source's active call; other numbers are inactive results; · = no result given. Most compounds without a hit are left out; they make up all but 6.4% or so of the library.

SMILES	MPTP block	CHOP inhibitor	TbMetRS inhib	WT yeast gro inh	EBV gp42 block	GRIN3A LBD mod
O=C(c1ccc(Br)s1)N1CCN(S(=O)(=O)c2ccccc2)CC1	-0.1	·	-0.4	·	·	0.5
O=c1[nH]c2cc3c(cc2cc1CN(Cc1ccccc1)Cc1nnnn1Cc1ccco1)OCCO3	-3.9	-90.9	-0.3	-4.1	-12.0	-4.9
COc1cc(/C=N/NC(=O)c2cccc([N+](=O)[O-])c2)ccc1OCc1ccc(C)cc1	4.1	49.7	-0.8	0.1	-3.0	16.7*
COCCN(C(=S)Nc1ccc(C(C)C)cc1)C(C)c1cccs1 (stereo not given)	4.2	17.5	0.0	63.1*	-6.8	-3.5
O=C(NCc1ccccc1)c1cc(-c2ccncc2)nc2ccccc12	0.1	·	-1.8	·	·	-2.5
C#CCOCCOCCOCCNc1nc(N2CCN(C(=O)CCCCCCCCCCNC(=O)[C@H](CCCCN)n3cc(C[C@@H](C)CC)nn3)CC2)nc(N2CCN(C(=O)CCCCCCCCCCNC(=O)[C@H](CCCCN)n3cc(C[C@@H](C)CC)nn3)CC2)n1	-2.7	·	-0.4	·	·	18.5*
CC(C)(C)c1ccc(CC(=O)N2CCC2(C)C(=O)NCc2ccc(Cl)cc2)cc1 (stereo not given)	0.6	·	-0.4	·	·	·
CCCCN1CC(COCc2ccccc2)Oc2cccc(F)c2S1(=O)=O (stereo not given)	-0.8	·	-0.3	·	·	14.0*
CCC(=O)N1CCN(c2nc3ccccc3s2)CC1	-0.7	5.9	-1.1	8.0	-5.8	-9.7
Cc1ccc(CSc2ccc(-c3cccs3)nn2)cc1	3.2	38.2	-0.4	-4.9	-12.6	14.1*
CCCOc1cccc(C(=O)N/N=C/c2coc3ccccc3c2=O)c1	0.7	·	-0.2	·	·	0.9
CCOc1ccc(N2C(=O)CN(O)C=C3N=c4ccccc4=C32)cc1	·	7.9	·	13.3	-8.4	·
Cc1cccc2sc(N(CCCN(C)C)C(=O)c3nc4ccccc4s3)nc12	1.5	75.1*	0.0	19.7	-9.6	-6.1
S=C(c1ccc(-c2cc(Cl)ccc2Cl)o1)N1CCOCC1	3.0	70.2*	-0.5	32.8	-0.5	4.0
Cc1nc(NC(=O)/C=C/c2ccc(Cl)cc2Cl)sc1C(=O)N(C)C	1.9	84.6*	-0.6	-8.7	16.3	2.3
COc1ccc(CCNC(=O)COC(=O)c2cccs2)cc1OC	1.2	·	-0.9	·	·	11.9*
OCCN(CCO)CC(O)COc1ccc(Br)cc1 (stereo not given)	-1.9	9.9	0.0	·	-8.0	0.9
CC(=O)c1ccccc1NC(=O)CN1C(=O)CS/C1=C\c1nc(-c2ccc(C)cc2)cs1	1.6	-3.8	-0.4	7.0	-18.9	0.7
Cn1c(=O)c2c(nc(NC3CCCCC3)n2Cc2ccccc2)n(C)c1=O	0.0	17.5	-0.6	0.6	-2.8	1.7
CC1=C(C(=O)N2CCOCC2)CC(CC(=O)NCCc2ccccn2)C(=O)N1Cc1ccc(C(C)(C)C)cc1 (stereo not given)	0.6	·	-0.9	·	·	·
Cc1ccc(NC(=O)C(OC(=O)c2ccc(F)cc2)c2ccccc2)cc1Cl (stereo not given)	2.1	73.2*	0.3	-10.1	-34.1	1.0
Cc1ccc(NC(=O)c2cc(-c3cc(C)c(C)cc3O)n[nH]2)cc1C	5.9	·	-0.8	·	·	32.6*
CC(C)c1c(C(=O)N/N=C/c2cccc(OCc3ccccc3)c2)nnn1-c1nonc1N	7.4	·	-0.6	·	·	24.0*
CCC(CC)=NNc1cccc([N+](=O)[O-])c1	1.8	5.4	0.1	17.5	-5.6	-4.2
Cc1ccccc1C(=O)Nc1ccccc1N1CCN(C(=O)c2ccccc2)CC1	1.3	·	-0.3	·	·	-1.6
SMILES	MPTP block	CHOP inhibitor	TbMetRS inhib	WT yeast gro inh	EBV gp42 block	GRIN3A LBD mod
COc1ccc(NC(=O)COC(=O)CCC(=O)c2cccs2)cc1OC	-0.7	·	0.3	·	·	-0.3
CSC1=N/C(=C\c2c(F)cccc2Cl)C(=O)S1	0.0	74.0*	0.2	-4.0	-12.0	4.7
COc1ccc(NC(=S)NCc2ccc(F)cc2)c(OC)c1	-0.1	·	0.3	·	·	-0.7
CC1=NOC(=O)/C1=C\c1ccc(-c2ccc(Cl)c(C(=O)O)c2)o1	-0.6	4.4	-0.4	-34.9	-81.7	3.3
NNc1nc2c(Cl)c(Cl)ccc2s1	0.9	23.1	0.0	77.7*	-12.4	11.1*
COc1ccc(N=Cc2oc3ccc4ccccc4c3c2O)cc1	0.3	-25.2	-0.5	4.1	-5.7	14.9*
COc1ccc(NC(=O)COC(=O)Cn2cnc3ccccc32)cc1	-0.3	·	-0.4	·	·	-0.3
O=C(COC(=O)C12CC3CC(CC(C3)C1)C2)NCc1ccccc1	0.9	·	-0.2	·	·	-0.3
Cc1ccc(-n2c(Cc3cccn3C)nnc2SCC(=O)NCc2ccco2)cc1	-0.1	-24.8	-1.0	4.5	-16.6	1.7
Cc1ccc2nc(-c3ccc(NC(=S)NC4CC(C)(C)NC(C)(C)C4)cc3)sc2c1	31.7	59.4	-0.6	60.2*	0.0	-7.5
Cc1onc(-c2ccccc2)c1-c1nnc(COC(=O)c2ccc(O)cc2)o1	-0.9	·	-0.4	·	·	10.1*
COc1ccc(C)cc1N(C(=O)c1ccc(F)cc1)c1nc2ccccc2s1	3.0	9.7	-0.3	68.7*	-17.1	11.5*
COc1ccc(C(=O)NC(=S)Nc2ccc([N+](=O)[O-])cc2C)cc1OC	-0.1	79.2*	-0.5	20.8	4.3	28.5*
O=C(N1CCCCC1)N1CCN(C(c2ccccc2)c2ccccc2)CC1	-1.6	82.7*	-1.6	40.7	7.2	-1.1
C[C@@H]1CN([C@@H](C)CO)C(=O)CCCn2nncc2CO[C@@H]1CN(C)S(=O)(=O)c1cn(C)cn1	0.5	·	-1.5	·	·	·
CC(C)=CCc1c2c(c(O)c3c(=O)c4c(oc13)-c1cc(O)c(O)cc1OC4C=C(C)C)C=CC(C)(C)O2 (stereo not given)	·	·	·	·	·	22.5*
COc1cc2c(cc1NC(=O)c1cccc(F)c1)CCCC2	0.0	39.5	-0.4	37.6	-3.2	0.2
O=C(CSc1nnc(COc2ccccc2)o1)N1CCCCC1	0.3	·	-0.5	·	·	0.8
COC(=O)CSc1nc(-c2ccccc2)c2c(c1C#N)CCCC2	-1.4	38.0	-0.2	27.3	-23.3	-2.1
COc1ccc(Cl)cc1NC(=O)NNC(=O)c1ccccn1	1.7	·	-0.4	·	·	77.3*
CCOC(=O)c1ccc(NC(=O)C(=O)NCc2ccc(/C=C(/C#N)C(=O)NCCOC)o2)cc1	1.4	71.8*	-0.9	11.5	-30.3	-0.6
CCOC(=O)c1sc(N(Cc2ccccc2)C(=O)COC(=O)c2ccc(O)cc2)nc1C	6.3	12.4	-0.1	38.4	-26.1	29.0*
